Experimental data as given in ChEMBL document CHEMBL1148054, “Chemical and bioactive constituents from Zanthoxylum simulans” (J Nat Prod, 1994).

Legend:
[1] = tested on: HL-60; assay: Induction of terminal cell differentiation in human HL60 cells at 7.7 uM after 4 days by NBT reduction assay; format: functional
Procedure, shortened: (§1)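 Log-phase HL-60 cells (RPMI 1640, 5% heat-inactivated calf serum, 37°, 5% CO2) were diluted to 1.2×10^5 cells/ml, preincubated 18 h, then treated 4 days with samples in DMSO (final 0.1%; DMSO controls). 10^6 cells were mixed 1:1 with fresh PBS holding 2 mg/ml NBT and 5 μg/ml TPA, 1 h at 37°. Formazan-positive cells were counted microscopically as % NBT-positive.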

[2] = Antiplatelet activity against rabbit platelet assessed as inhibition of platelet activating factor-induced platelet aggregation at 100 ug/ml; format: functional; settings: Oryctolagus cuniculus
[3] = tested on: LNCaP; assay: Cytotoxicity against human LNCAP cells; format: functional; settings: read-out: ED50
Procedure, shortened: (§2)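 Cultured human cancer lines and murine P-388 cells. Complete dose-response data from at least five concentrations of test substance, each tested in duplicate.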

[4] = tested on: HL-60; assay: Induction of terminal cell differentiation in human HL60 cells assessed as inhibition of [3H]thymidine incorporation at 7.7 uM after 4 days; format: functional; design: scale not given: the % may be the effect or the level left
Procedure, shortened: (§3)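 HL-60 cells were kept in RPMI 1640 with 5% heat-inactivated calf serum and penicillin/streptomycin at 37° under 5% CO2. Log-phase cells were diluted to 1.2×10^5 cells/ml and preincubated 18 h. Samples were added in DMSO (final 0.1%; vehicle controls matched) for 4 days. Aliquots then got 0.5 μCi/ml [3H]thymidine for 16 h more, were harvested and scintillation-counted. % incorporation per 10^6 cells = sample DPM / DMSO-control DPM.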

[5] = tested on: HL-60; assay: Induction of terminal cell differentiation in human HL60 cells assessed as cell viability at 61.5 uM by trypan blue exclusion method; format: functional; settings: read-out: Activity
Procedure, shortened: (§4)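 HL-60 cells preincubated 18 h at 1.2×10^5 cells/ml, then exposed 4 days to samples in DMSO (final 0.1%). Viability by trypan blue exclusion: viable/(viable+dead)×100. Cell counts also taken after 4 days.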

[6] = tested on: HL-60; assay: Induction of terminal cell differentiation in human HL60 cells at 30.7 uM after 4 days by NBT reduction assay; format: functional; procedure, shortened: as §1
[7] = tested on: Lu1; assay: Cytotoxicity against human Lu1 cells; format: functional; settings: read-out: ED50 (the source's name); procedure, shortened: as §2
[8] = Cytotoxicity against human multidrug-resistant KBV1 cells in absence of vinblastine; format: functional; settings: KB-V1, read-out: ED50 (the source's name); procedure, shortened: as §2
[9] = Cytotoxicity against human U373 cells; format: functional, U-373MG ATCC; settings: U373 MG, read-out: ED50; procedure, shortened: as §2
[10] = tested on: HL-60; assay: Induction of terminal cell differentiation in human HL60 cells assessed as naphthol AS-D chloroacetate esterase activity at 3.8 uM after 4 days; format: functional
Procedure, shortened: (§5)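 HL-60 cells were grown in RPMI 1640 with 5% heat-inactivated calf serum at 37°, 5% CO2. They were diluted to 1.2×10^5 cells/ml, preincubated 18 h, then exposed 4 days to DMSO-dissolved samples (final DMSO 0.1%, matched vehicle controls). Specific esterase (naphthol AS-D chloroacetate) was scored cytochemically with a commercial kit as the percentage of differentiated cells.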

[11] = tested on: HL-60; assay: Induction of terminal cell differentiation in human HL60 cells assessed as naphthol AS-D chloroacetate esterase activity at 30.7 uM after 4 days; format: functional; procedure, shortened: as §5
[12] = tested on: HL-60; assay: Induction of terminal cell differentiation in human HL60 cells assessed as cell viability at 15.4 uM by trypan blue exclusion method; format: functional; settings: read-out: Activity; procedure, shortened: as §4
[13] = Cytotoxicity against human BC1 cells; format: functional; settings: read-out: ED50 (the source's name); procedure, shortened: as §2
[14] = tested on: HL-60; assay: Induction of terminal cell differentiation in human HL60 cells assessed as naphthol AS-D chloroacetate esterase activity at 15.4 uM after 4 days; format: functional; procedure, shortened: as §5
[15] = tested on: HL-60; assay: Induction of terminal cell differentiation in human HL60 cells at 15.4 uM after 4 days by NBT reduction assay; format: functional; procedure, shortened: as §1
[16] = tested on: SK-MEL; assay: Cytotoxicity against human SK-MEL cells; format: functional; settings: read-out: ED50 (the source's name); procedure, shortened: as §2
[17] = tested on: HL-60; assay: Induction of terminal cell differentiation in human HL60 cells assessed as inhibition of [3H]thymidine incorporation at 15.4 uM after 4 days; format: functional; design: scale not given: the % may be the effect or the level left; procedure, shortened: as §3
[18] = tested on: HL-60; assay: Induction of terminal cell differentiation in human HL60 cells assessed as naphthol AS-D chloroacetate esterase activity at 61.5 uM after 4 days; format: functional; procedure, shortened: as §5
[19] = tested on: P388; assay: Cytotoxicity against mouse P388 cells; format: functional; settings: read-out: ED50 (the source's name); procedure, shortened: as §2
[20] = tested on: HL-60; assay: Induction of cell differentiation in human HL60 cells assessed as alpha naphthyl esterase activity at 30.7 uM after 4 days; format: functional
Procedure, shortened: (§6)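 HL-60 cells in RPMI 1640 with 5% heat-inactivated calf serum at 37° under 5% CO2. Log-phase cells diluted to 1.2×10^5 cells/ml and preincubated 18 h, then samples added in DMSO (final 0.1%, DMSO controls). Cells scored after 4 days.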

[21] = Cytotoxicity against human multidrug-resistant KBV1 cells in presence of vinblastine; format: functional; settings: KB-V1, read-out: ED50 (the source's name); procedure, shortened: as §2
[22] = tested on: HL-60; assay: Induction of terminal cell differentiation in human HL60 cells assessed as inhibition of [3H]thymidine incorporation at 30.7 uM after 4 days; format: functional; design: scale not given: the % may be the effect or the level left; procedure, shortened: as §3
[23] = tested on: HT-1080; assay: Cytotoxicity against human HT1080 cells; format: functional; settings: read-out: ED50 (the source's name); procedure, shortened: as §2
[24] = Antiplatelet activity against rabbit platelet assessed as inhibition of arachidonic acid-induced platelet aggregation at 100 ug/ml; format: functional; settings: Oryctolagus cuniculus
[25] = tested on: Col2; assay: Cytotoxicity against human Col2 cells; format: functional; settings: read-out: ED50 (the source's name); procedure, shortened: as §2
[26] = tested on: HL-60; assay: Induction of cell differentiation in human HL60 cells assessed as alpha naphthyl esterase activity at 61.5 uM after 4 days; format: functional; procedure, shortened: as §6
[27] = tested on: HL-60; assay: Induction of cell differentiation in human HL60 cells assessed as alpha naphthyl esterase activity at 7.7 uM after 4 days; format: functional; procedure, shortened: as §6
[28] = tested on: HL-60; assay: Induction of terminal cell differentiation in human HL60 cells assessed as cell viability at 30.7 uM by trypan blue exclusion method; format: functional; settings: read-out: Activity; procedure, shortened: as §4
[29] = tested on: HL-60; assay: Induction of terminal cell differentiation in human HL60 cells assessed as inhibition of [3H]thymidine incorporation at 61.5 uM after 4 days; format: functional; design: scale not given: the % may be the effect or the level left; procedure, shortened: as §3
[30] = tested on: HL-60; assay: Induction of terminal cell differentiation in human HL60 cells assessed as naphthol AS-D chloroacetate esterase activity at 7.7 uM after 4 days; format: functional; procedure, shortened: as §5
[31] = tested on: HL-60; assay: Induction of cell differentiation in human HL60 cells assessed as alpha naphthyl esterase activity at 15.4 uM after 4 days; format: functional; procedure, shortened: as §6
[32] = tested on: HL-60; assay: Induction of terminal cell differentiation in human HL60 cells assessed as cell viability at 7.7 uM by trypan blue exclusion method; format: functional; settings: read-out: Activity; procedure, shortened: as §4
[33] = Antiplatelet activity against rabbit platelet assessed as inhibition of collagen-induced platelet aggregation at 100 ug/ml; format: functional; settings: Oryctolagus cuniculus
[34] = tested on: HL-60; assay: Induction of terminal cell differentiation in human HL60 cells at 3.8 uM after 4 days by NBT reduction assay; format: functional; procedure, shortened: as §1
[35] = tested on: A-431; assay: Cytotoxicity against human A431 cells; format: functional; settings: read-out: ED50 (the source's name); procedure, shortened: as §2
[36] = tested on: HL-60; assay: Induction of terminal cell differentiation in human HL60 cells assessed as inhibition of [3H]thymidine incorporation at 3.8 uM after 4 days; format: functional; design: scale not given: the % may be the effect or the level left; procedure, shortened: as §3
[37] = tested on: HL-60; assay: Induction of terminal cell differentiation in human HL60 cells at 61.5 uM after 4 days by NBT reduction assay; format: functional; procedure, shortened: as §1
[38] = tested on: KB; assay: Cytotoxicity against human KB cells; format: functional; settings: read-out: ED50 (the source's name); procedure, shortened: as §2
[39] = tested on: HL-60; assay: Induction of cell differentiation in human HL60 cells assessed as alpha naphthyl esterase activity at 3.8 uM after 4 days; format: functional; procedure, shortened: as §6
[40] = tested on: HL-60; assay: Induction of terminal cell differentiation in human HL60 cells assessed as cell viability at 3.8 uM by trypan blue exclusion method; format: functional; settings: read-out: Activity; procedure, shortened: as §4
[41] = tested on: ZR-75-1; assay: Cytotoxicity against human ZR-75-1 cells; format: functional; settings: ZR-75-1, read-out: ED50; procedure, shortened: as §2

For `CC(C)C(=O)CCC1(C)C=Cc2c(c3ccccc3n(C)c2=O)O1` (stereo unspecified), the Activity [1] was 4.5%, the inhibition at 100 µg/mL [2] was 100% and the EC50 [3] was greater than 60 µM. It also gave an Activity [4] of 0%, a viability at 61.5 µM [5] of 85% and an Activity [6] of 9.9%. It also gave an EC50 [7] greater than 60 µM, an EC50 [8] of 24.3 µM and an EC50 [9] greater than 60 µM. It also gave an Activity [10] of 5.5%, an Activity [11] of 9.4% and a viability at 15.4 µM [12] of 98%. For the same compound, the EC50 [13] was greater than 60 µM, the Activity [14] was 8% and the Activity [15] was 8%. For the same compound, the EC50 [16] was 36.6 µM, the Activity [17] was 0% and the Activity [18] was 5%. For the same compound, the EC50 [19] was 9.8 µM, the Activity [20] was 12.22% and the EC50 [21] was 4 µM. It also gave an Activity [22] of 0%, an EC50 [23] greater than 60 µM and an inhibition at 100 µg/mL [24] of 100%. It also gave an EC50 [25] greater than 60 µM, an Activity [26] of 48.9% and an Activity [27] of 5%. For the same compound, the viability at 30.7 µM [28] was 96%, the Activity [29] was 31.6% and the Activity [30] was 6.5%. It also gave an Activity [31] of 5.5%, a viability at 7.7 µM [32] of 98% and an inhibition at 100 µg/mL [33] of 83.9%. For the same compound, the Activity [34] was 5.5%, the EC50 [35] was greater than 60 µM and the Activity [36] was 0%. It also gave an Activity [37] of 53.1%, an EC50 [38] of 46.4 µM and an Activity [39] of 5%. The viability at 3.8 µM [40] was 97% and the EC50 [41] was 11.1 µM.
